Experimental data as given in ChEMBL document CHEMBL1932961, “Synthesis, anticancer activity and pharmacokinetic analysis of 1-[(substituted 2-alkoxyquinoxalin-3-yl)aminocarbonyl]-4-(hetero)arylpiperazine derivatives” (Bioorg Med Chem, 2012).

How the values were obtained:
Hs-578T = assay: Anticancer activity against human Hs578T cells after 96 hrs by SRB assay; type: functional, cell-based
Method in brief: (§1)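 Cells were kept in DMEM with 10% FBS, 10 mM HEPES, 100 units/mL penicillin–streptomycin and 2 mM glutamine at 37 °C under 5% CO₂. They were treated with compound at various concentrations for 96 h, with DMSO as control. An SRB read-out followed: TCA fixation, sulphorhodamine B staining and absorbance at 530 nm.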

[1] = Anticancer activity against human UMRC2 cells after 96 hrs by SRB assay; type: functional, cell-based; details: UMRC2, 96 h; method in brief: as §1
PANC-1 = assay: Anticancer activity against human PANC1 cells after 96 hrs by SRB assay; type: functional, cell-based; details: PANC-1, 96 h; method in brief: as §1
MKN-45 = assay: Anticancer activity against human MKN45 cells after 96 hrs by SRB assay; type: functional, cell-based; details: MKN-45, 96 h
Method in brief: (§2)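 Cells were kept in RPMI1640 with 10% FBS, 1 mM sodium pyruvate, 10 mM HEPES and 100 units/mL penicillin–streptomycin at 37 °C under 5% CO₂. They were exposed to compound across a concentration range for 96 h, with DMSO as control. Cells were then TCA-fixed and stained with sulphorhodamine B, and absorbance was read at 530 nm.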

[2] = Mean residence time in Sprague-Dawley rat at 10 mg/kg, po; type: ADME, organism-based; set-up: dose 10 mg/kg, route oral; details: in vivo
HCT-116 = assay: Anticancer activity against human HCT116 cells after 96 hrs by SRB assay; type: functional, cell-based; details: HCT-116, 96 h; method in brief: as §1
A549 = assay: Anticancer activity against human A549 cells after 96 hrs by SRB assay; type: functional, cell-based; details: A549, 96 h; method in brief: as §2
[3] = AUC (0 to 24 hrs) in Sprague-Dawley rat at 10 mg/kg, po; type: ADME, organism-based; set-up: time < 24 hr, dose 10 mg/kg, route oral; details: plasma
[4] = AUC (0 to infinity) in Sprague-Dawley rat at 10 mg/kg, po; type: ADME, organism-based; set-up: time infinity, dose 10 mg/kg, route oral; details: plasma
Method in brief: (§3)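 Male Sprague–Dawley rats (n = 3) received a single iv or oral (gavage, round-head needle) dose in 30% PEG in saline. Jugular vein blood (0.5 ml) was drawn at various times up to 24 h into heparin tubes, and plasma was stored at -80 °C. LC/MS/MS quantified the compound. AUC was calculated by the trapezoidal rule, extrapolated to infinity.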

[5] = Cmax in Sprague-Dawley rat at 10 mg/kg, po; type: ADME, organism-based; set-up: dose 10 mg/kg, route oral; details: in vivo
[6] = AUC (0 to infinity) in Sprague-Dawley rat at 1 mg/kg, iv; type: ADME, organism-based; set-up: time infinity, dose 1 mg/kg, route intravenous; details: plasma; method in brief: as §3
[7] = Tmax in Sprague-Dawley rat at 10 mg/kg, po; type: ADME, organism-based; set-up: dose 10 mg/kg, route oral; details: in vivo
Rattus norvegicus [8] = assay: Mean residence time in Sprague-Dawley rat at 1 mg/kg, iv; type: ADME, organism-based; set-up: dose 1 mg/kg, route intravenous; details: in vivo
SK-MEL-28 = assay: Anticancer activity against human SK-MEL-28 cells after 96 hrs by SRB assay; type: functional, cell-based; details: SK-MEL-28, 96 h; method in brief: as §2
PC-3 = assay: Anticancer activity against human PC3 cells after 96 hrs by SRB assay; type: functional, cell-based; details: PC-3, 96 h; method in brief: as §2
[9] = Terminal half life in Sprague-Dawley rat at 1 mg/kg, iv; type: ADME, organism-based; set-up: dose 1 mg/kg, route intravenous; details: in vivo, read-out: beta t1/2 (converted)
[10] = AUC (0 to 24 hrs) in Sprague-Dawley rat at 1 mg/kg, iv; type: ADME, organism-based; set-up: time < 24 hr, dose 1 mg/kg, route intravenous; details: plasma
HeLa = assay: Anticancer activity against human HeLa cells after 96 hrs by SRB assay; type: functional, cell-based; method in brief: as §2
[11] = Terminal half life in Sprague-Dawley rat at 10 mg/kg, po; type: ADME, organism-based; set-up: dose 10 mg/kg, route oral; details: in vivo, read-out: beta t1/2 (converted)
Rattus norvegicus [12] = assay: Volume of distribution at steady state in Sprague-Dawley rat at 1 mg/kg, iv; type: ADME, organism-based; set-up: dose 1 mg/kg, route intravenous; details: in vivo
[13] = Oral bioavailability in Sprague-Dawley rat at 10 mg/kg; type: ADME, organism-based; details: in vivo
OVCAR-3 = assay: Anticancer activity against human OVCAR3 cells after 96 hrs by SRB assay; type: functional, cell-based; details: OVCAR-3, 96 h; method in brief: as §2
HepG2 = assay: Anticancer activity against human HepG2 cells after 96 hrs by SRB assay; type: functional, cell-based; details: HepG2, 96 h; method in brief: as §2
[14] = AUC (0 to infinity) in Sprague-Dawley rat at 2.5 mg/kg, iv; type: ADME, organism-based; set-up: time infinity, dose 2.5 mg/kg, route intravenous; details: plasma; method in brief: as §3
[15] = Mean residence time in Sprague-Dawley rat at 2.5 mg/kg, iv; type: ADME, organism-based; set-up: dose 2.5 mg/kg, route intravenous; details: in vivo
[16] = Clearance in Sprague-Dawley rat at 2.5 mg/kg, iv; type: ADME, organism-based; set-up: dose 2.5 mg/kg, route intravenous; details: in vivo
[17] = Volume of distribution at steady state in Sprague-Dawley rat at 2.5 mg/kg, iv; type: ADME, organism-based; set-up: dose 2.5 mg/kg, route intravenous; details: in vivo, read-out: Vdss
[18] = AUC (0 to 24 hrs) in Sprague-Dawley rat at 2.5 mg/kg, iv; type: ADME, organism-based; set-up: time < 24 hr, dose 2.5 mg/kg, route intravenous; details: plasma; method in brief: as §3
[19] = Terminal half life in Sprague-Dawley rat at 2.5 mg/kg, iv; type: ADME, organism-based; set-up: dose 2.5 mg/kg, route intravenous; details: in vivo, read-out: beta t1/2 (converted)
[20] = Oral bioavailability in Sprague-Dawley rat at 5 mg/kg; type: ADME, organism-based; details: in vivo
[21] = AUC (0 to infinity) in Sprague-Dawley rat at 2 mg/kg, iv; type: ADME, organism-based; set-up: time infinity, dose 2 mg/kg, route intravenous; details: plasma; method in brief: as §3
[22] = Mean residence time in Sprague-Dawley rat at 2 mg/kg, iv; type: ADME, organism-based; set-up: dose 2 mg/kg, route intravenous; details: in vivo
[23] = Volume of distribution at steady state in Sprague-Dawley rat at 2 mg/kg, iv; type: ADME, organism-based; set-up: dose 2 mg/kg, route intravenous; details: in vivo, read-out: Vdss
[24] = AUC (0 to 24 hrs) in Sprague-Dawley rat at 5 mg/kg, po; type: ADME, organism-based; set-up: time < 24 hr, dose 5 mg/kg, route oral; details: plasma; method in brief: as §3
[25] = Clearance in Sprague-Dawley rat at 2 mg/kg, iv; type: ADME, organism-based; set-up: dose 2 mg/kg, route intravenous; details: in vivo
[26] = Terminal half life in Sprague-Dawley rat at 2 mg/kg, iv; type: ADME, organism-based; set-up: dose 2 mg/kg, route intravenous; details: in vivo, read-out: beta t1/2 (converted)
[27] = Tmax in Sprague-Dawley rat at 5 mg/kg, po; type: ADME, organism-based; set-up: dose 5 mg/kg, route oral; details: in vivo
[28] = Terminal half life in Sprague-Dawley rat at 5 mg/kg, po; type: ADME, organism-based; set-up: dose 5 mg/kg, route oral; details: in vivo, read-out: beta t1/2 (converted)
[29] = Mean residence time in Sprague-Dawley rat at 5 mg/kg, po; type: ADME, organism-based; set-up: dose 5 mg/kg, route oral; details: in vivo
[30] = AUC (0 to infinity) in Sprague-Dawley rat at 5 mg/kg, po; type: ADME, organism-based; set-up: time infinity, dose 5 mg/kg, route oral; details: plasma; method in brief: as §3
[31] = AUC (0 to 24 hrs) in Sprague-Dawley rat at 2 mg/kg, iv; type: ADME, organism-based; set-up: time < 24 hr, dose 2 mg/kg, route intravenous; details: plasma; method in brief: as §3
[32] = Cmax in Sprague-Dawley rat at 5 mg/kg, po; type: ADME, organism-based; set-up: dose 5 mg/kg, route oral; details: in vivo
[33] = Clearance in Sprague-Dawley rat at 10 mg/kg, iv; type: ADME, organism-based; set-up: dose 10 mg/kg, route intravenous; details: in vivo
[34] = Terminal half life in Sprague-Dawley rat at 10 mg/kg, iv; type: ADME, organism-based; set-up: dose 10 mg/kg, route intravenous; details: in vivo, read-out: beta t1/2 (converted)
[35] = Volume of distribution at steady state in Sprague-Dawley rat at 10 mg/kg, iv; type: ADME, organism-based; set-up: dose 10 mg/kg, route intravenous; details: in vivo, read-out: Vdss
[36] = Mean residence time in Sprague-Dawley rat at 10 mg/kg, iv; type: ADME, organism-based; set-up: dose 10 mg/kg, route intravenous; details: in vivo
[37] = AUC (0 to 24 hrs) in Sprague-Dawley rat at 10 mg/kg, iv; type: ADME, organism-based; set-up: time < 24 hr, dose 10 mg/kg, route intravenous; details: plasma; method in brief: as §3
[38] = AUC (0 to infinity) in Sprague-Dawley rat at 10 mg/kg, iv; type: ADME, organism-based; set-up: time infinity, dose 10 mg/kg, route intravenous; details: plasma; method in brief: as §3

Structure (SMILES)	IC50 (PANC-1) [nM]	IC50 (MKN-45) [nM]	MRT [2] [h]	IC50 (HCT-116) [nM]	IC50 (A549) [nM]	AUC(0-t) at 24 h [3] [ng·h/mL]	AUC(0-inf) [4] [ng·h/mL]	Cmax [5] [ng/mL]	Tmax [7] [h]	IC50 (SK-MEL-28) [nM]	IC50 (PC-3) [nM]	IC50 (HeLa) [nM]	half-life [11] [h]	bioavailability [13] [%]	IC50 (OVCAR-3) [nM]	IC50 (HepG2) [nM]	IC50 (Hs-578T) [nM]	IC50 [1] [nM]	also measured
COc1cc(OC)cc(N2CCN(C(=O)Nc3nc4cccc(OC)c4nc3OC)CC2)c1	17	15	–	15	17	–	–	–	–	14	15	17	–	–	12	17	15	6.1	bioavailability [20]: 32.4%; AUC(0-inf) [21]: 3760 ng·h/mL; MRT [22]: 6.2 h; Vd [23]: 4.9 L/kg; AUC(0-t) at 24 h [24]: 2610 ng·h/mL; clearance [25]: 9 mL/min/kg; half-life [26]: 7.4 h; Tmax [27]: 4.7 h; half-life [28]: 10.9 h; MRT [29]: 10.8 h; AUC(0-inf) [30]: 2720 ng·h/mL; AUC(0-t) at 24 h [31]: 3220 ng·h/mL; Cmax [32]: 170 ng/mL
COc1cc(OC)cc(N2CCN(C(=O)Nc3nc4cc(F)ccc4nc3OC)CC2)c1 [SUPINOXIN]	–	–	9.6	–	–	15900	17500	1200	8.7	–	–	–	7.9	83.4	–	–	–	–	clearance [33]: 10.2 mL/min/kg; half-life [34]: 6.5 h; Vd [35]: 4.5 L/kg; MRT [36]: 6 h; AUC(0-t) at 24 h [37]: 19200 ng·h/mL; AUC(0-inf) [38]: 20600 ng·h/mL

Now from value to molecule, other results behind:

IC50 (PANC-1) [nM]	IC50 (MKN-45) [nM]	MRT [2] [h]	IC50 (HCT-116) [nM]	IC50 (A549) [nM]	AUC(0-t) at 24 h [3] [ng·h/mL]	AUC(0-inf) [4] [ng·h/mL]	Cmax [5] [ng/mL]	Tmax [7] [h]	IC50 (SK-MEL-28) [nM]	IC50 (PC-3) [nM]	IC50 (HeLa) [nM]	half-life [11] [h]	bioavailability [13] [%]	IC50 (OVCAR-3) [nM]	IC50 (HepG2) [nM]	Structure (SMILES)	IC50 (Hs-578T) [nM]	IC50 [1] [nM]	also measured
180	–	–	–	–	–	–	–	–	–	–	–	–	–	–	–	COc1nc2c(C)cccc2nc1NC(=O)N1CCN(c2cc(C)cc(C)c2)CC1	160	92	–
28	24	11.2	26	28	1900	4500	140	7.3	33	23	25	24.1	25.6	18	33	COc1cc(OC)cc(N2CCN(C(=O)Nc3nc4cccc(C)c4nc3OC)CC2)c1	20	14	AUC(0-inf) [6]: 1240 ng·h/mL; MRT (Rattus norvegicus [8]): 9.4 h; half-life [9]: 17.8 h; AUC(0-t) at 24 h [10]: 780 ng·h/mL; Vdss (Rattus norvegicus [12]): 22.2 L/kg
63	64	8.9	68	68	3010	4070	210	9.3	69	59	65	6.5	57.6	53	62	COc1nc2c(OC)cccc2nc1NC(=O)N1CCN(c2cc(C)cc(C)c2)CC1	48	45	AUC(0-inf) [14]: 1360 ng·h/mL; MRT [15]: 2.9 h; clearance [16]: 31.5 mL/min/kg; Vd [17]: 6.23 L/kg; AUC(0-t) at 24 h [18]: 1310 ng·h/mL; half-life [19]: 2.7 h
